Assay results taken from ChEMBL document CHEMBL5620402, “Development of submicromolar 17β-HSD10 inhibitors and their in vitro and in vivo evaluation” (Eur J Med Chem, 2023).

Assay: Permeability coefficient in male albino Wistar rat assessed as ratio of brain AUC to plasma AUC at 0.013 mg/kg, iv measured upto 1440 mins by HPLC-MS analysis
Assay type: ADME, organism-based
Summary of the method: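 Single tail-vein injection into male wild-type rats, 0.1 mL per 100 g body weight. Solutions were 20 or 25 μM in saline with 3% DMSO, giving 0.013 or 0.018 mg/kg. Rats were exsanguinated at 5–1440 min (9 time-points, 3 per point). Plasma and brain levels were measured by HPLC-MS. Parameters came from non-compartmental analysis; values are mean ± SE of three.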

Kp at 24 h: 0.566
SMILES: CC(=O)Nc1ccc2nc(NC(=O)Nc3ccc(O)c(Cl)c3)sc2c1
